Test results as given in ChEMBL document CHEMBL1154236, “Monoterpenes from Paeonia albiflora and their inhibitory activity on nitric oxide production by lipopolysaccharide-activated microglia” (J Nat Prod, 2009).
pIC50: −log10 of the molar value.

Key:
N9 [1] = assay: Antiinflammatory activity against mouse N9 cells assessed as LPS-induced nitric oxide production at 30 uM after 48 hrs by Griess reaction relative to control; conditions: N9, 48 h
N9 [2] = assay: Antiinflammatory activity against mouse N9 cells assessed as LPS-induced nitric oxide production at 10 uM after 48 hrs by Griess reaction relative to control; conditions: N9, 48 h
N9 [3] = assay: Antiinflammatory activity against mouse N9 cells assessed as LPS-induced nitric oxide production at 1 uM after 48 hrs by Griess reaction relative to control; conditions: N9, 48 h
N9 [4] = assay: Antiinflammatory activity against mouse N9 cells assessed as LPS-induced nitric oxide production at 3 uM after 48 hrs by Griess reaction relative to control; conditions: N9, 48 h
N9 [5] = assay: Antiinflammatory activity against mouse N9 cells assessed as inhibition of LPS-induced nitric oxide production after 48 hrs by Griess reaction relative to control; conditions: N9, 48 h
N9 [6] = assay: Cytotoxicity against LPS-stimulated mouse N9 cells at 1 to 30 uM after 48 hrs by MTT assay; format: cell-based; conditions: n9, 48 h
In short: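 N9 microglia seeded at 5 × 10^4 cells/well and exposed to compounds with LPS (1 µg/mL) for 48 h. MTT 0.25 mg/mL then added for 3 h at 37 °C. Formazan dissolved in DMSO and absorbance read at 490 nm.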

Row | pIC50 (N9 [5]) | SMILES | NO production (% of LPS control) at 30 µM (N9 [1]) [%] | NO production (% of LPS control) at 10 µM (N9 [2]) [%] | NO production (% of LPS control) at 1 µM (N9 [3]) [%] | NO production (% of LPS control) at 3 µM (N9 [4]) [%] | Activity (N9 [6])
1 | < 4.00 | COc1cc(C(=O)OC[C@H]2O[C@@H](O[C@@]34C[C@H]5[C@@]3(CO)[C@H]3O[C@]5(O)C[C@]4(C)O3)[C@H](O)[C@@H](O)[C@@H]2O)ccc1O [MUDANPIOSIDE E] | 67.4 | 80.9 | 86.2 | 83.9 | 
2 | 4.44 | CO[C@H]1O[C@@]2(C)CC(=O)[C@H]3C[C@]2(O[C@@H]2O[C@H](COC(=O)c4ccccc4)[C@@H](O)[C@H](O)[C@H]2O)[C@]13COC(=O)c1ccccc1 [PAEONIDANIN A] | 57.2 | 59.1 | 86.6 | 74.9 | 
3 | < 4.00 | C[C@@]12C[C@@]3(O)O[C@@H](O1)[C@]1(COC(=O)c4ccccc4)[C@@H]3C[C@]12O[C@@H]1O[C@H](CO[C@H]2O[C@H](CO)[C@@H](O)[C@H](O)[C@H]2O)[C@@H](O)[C@H](O)[C@H]1O | 70.5 | 85.1 | 90.1 | 91.5 | 
4 | 4.56 | C[C@@]12C[C@@]3(O)O[C@@H](O1)[C@]1(COC(=O)c4ccccc4)[C@H]3C[C@@]12O[C@@H]1O[C@H](CO)[C@@H](O)[C@H](O)[C@H]1O [PAEONIFLORIN] | 66.7 | 79.5 | 100 | 87.8 | 
5 | < 4.00 | CO[C@H]1O[C@@]2(C)CC(=O)[C@H]3C[C@]2(O)[C@]13COC(=O)c1ccccc1 [PAEONIDANGENIN] | 66.2 | 85 | 89.9 | 91.5 | 
6 | 4.21 | C[C@@H]1CC(=O)[C@H]2C[C@]1(O)[C@]2(C)COC(=O)c1cc(O)c(O)c(O)c1 [PAEONIFLORONE] | 64.1 | 67.5 | 91.3 | 83.8 | 
7 | < 4.00 | C[C@@]12C[C@@]3(O)O[C@@H](O1)[C@]1(COC(=O)c4ccc(O)cc4)[C@@H]3C[C@]12O[C@@H]1O[C@H](CO)[C@@H](O)[C@H](O)[C@H]1O [OXYPAEONIFLORIN] | 76.6 | 76.6 | 71.7 | 83 | 
8 | < 4.00 | CC12CC3OC4O[C@H](CO)[C@@H](O)[C@H](O)[C@H]4OC34CC1C4(COC(=O)c1ccccc1)C(=O)O2 (stereo not given in full) [LACTIFLORIN] | 81.2 | 86.7 | 89.4 | 91.5 | 
9 |  | CO[C@H]1O[C@@]2(C)CC(=O)[C@H]3C[C@]2(O[C@@H]2O[C@H](CO[C@H]4O[C@@]5(C)CC(=O)[C@H]6C[C@]5(O[C@@H]5O[C@H](CO)[C@@H](O)[C@H](O)[C@H]5O)[C@]46COC(=O)c4ccccc4)[C@@H](O)[C@H](O)[C@H]2O)[C@]13COC(=O)c1ccccc1 [PAEONIDANIN D] | 77.1 | 83.5 | 112 | 96.6 | Toxic
10 | < 4.00 | C[C@]12C[C@@H](O)[C@H]3C[C@]1(O[C@@H]1O[C@H](COC(=O)c4ccccc4)[C@@H](O)[C@H](O)[C@H]1O)[C@]3(COC(=O)c1ccccc1)C(=O)O2 [PAEONIVAYIN] | 82.6 | 82 | 86.7 | 88.3 | 
11 |  | C[C@@]12CC(=O)[C@H]3C[C@]1(O)O[C@H](O2)[C@@H]3COC(=O)c1ccccc1 [PAEONIFLORIGENONE] | 26.7 | 24.5 | 92.6 | 71.9 | Toxic
12 | < 4.00 | CO[C@H]1O[C@@]2(C)CC(=O)[C@H]3C[C@]2(O[C@@H]2O[C@H](COC(=O)c4ccccc4)[C@@H](O)[C@H](O)[C@H]2O)[C@]13COC(=O)c1ccc(O)cc1 [PAEONIDANIN C] | 80.3 | 94.3 | 106 | 111 | 
